≈ marks a conversion by molar mass, not a printed value.
Columns and labels:
Triticum aestivum [1] = assay: Induction of changes in GST activity in leaves of Triticum aestivum cv. Ning 13 (wheat) seedlings grown on soils containing compound at 2 to 20 mg/kg for 10 days by CDNB dye based assay relative to untreated control; format: organism-based; parameters: dose 2-20 mg/kg; conditions: in vivo, 240 h
Triticum aestivum [2] = assay: Toxicity in Triticum aestivum cv. Ning 13 (wheat) seedlings assessed as reduction in root length grown on soils containing compound at 20 mg/kg for 10 days relative to untreated control; format: organism-based; parameters: dose 20 mg/kg; scale not given: the % may be the effect or the level left; conditions: in vivo, 240 h
Method in brief: (§1)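 Surface-sterilized seeds germinated 8 h at 25 °C, then grown 10 days (third leaf) in soil at 0, 2, 3.5, 5, 10, 20 mg/kg, watered to 60–70% water content, 12 h photoperiod, 300 µmol photons m-2 s-1, 25/20 °C. Elongation measured; dry mass after 70 °C for 72 h. Mean ± SD, n = 3.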

Triticum aestivum [3] = assay: Reduction in APX activity in leaves of Triticum aestivum cv. Ning 13 (wheat) seedlings grown on soils containing compound at 20 mg/kg for 10 days relative to untreated control; format: ADME, organism-based; parameters: dose 20 mg/kg; conditions: in vivo, 240 h
Triticum aestivum [4] = assay: Toxicity in Triticum aestivum cv. Ning 13 (wheat) seedlings assessed as reduction in shoot elongation grown on soils containing compound at 20 mg/kg for 10 days relative to untreated control; format: organism-based; parameters: dose 20 mg/kg; scale not given: the % may be the effect or the level left; conditions: in vivo, 240 h; method in brief: as §1
Triticum aestivum [5] = assay: Reduction in CAT activity in roots of Triticum aestivum cv. Ning 13 (wheat) seedlings grown on soils containing compound at 10 to 20 mg/kg for 10 days by H2O2 consumption assay relative to untreated control; format: ADME, organism-based; parameters: dose 10-20 mg/kg; conditions: in vivo, 240 h
Triticum aestivum [6] = assay: Increase in SOD activity in shoots of Triticum aestivum cv. Ning 13 (wheat) seedlings grown on soils containing compound at 2 to 10 mg/kg for 10 days by PAGE method assay relative to untreated control; format: ADME, organism-based; parameters: dose 2-10 mg/kg; conditions: in vivo, 240 h
Triticum aestivum [7] = assay: Reduction in APX activity in roots of Triticum aestivum cv. Ning 13 (wheat) seedlings grown on soils containing compound at 20 mg/kg for 10 days relative to untreated control; format: ADME, organism-based; parameters: dose 20 mg/kg; conditions: in vivo, 240 h
Triticum aestivum [8] = assay: Reduction in POD activity in leaves of Triticum aestivum cv. Ning 13 (wheat) seedlings grown on soils containing compound at 20 mg/kg for 10 days by guaiacol oxidation relative to untreated control; format: ADME, organism-based; parameters: dose 20 mg/kg; conditions: in vivo, 240 h
Method in brief: (§2)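 Crude leaf or root extract (Tris-HCl pH 7.8, EDTA, PVP; 15000g) from seedlings grown 10 days in soil with 0–20 mg/kg herbicide. Guaiacol oxidation read at 470 nm for 1 min in 100 mM potassium phosphate pH 7.0, 20 mM guaiacol, 10 mM H2O2. Mean ± SD, n = 3.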

Triticum aestivum [9] = assay: Toxicity in Triticum aestivum cv. Ning 13 (wheat) seedlings assessed as inhibition of shoot growth measured as dry weight grown on soils containing compound at 2 to 20 mg/kg for 10 days; format: organism-based; parameters: dose 2-20 mg/kg; conditions: in vivo, 240 h; method in brief: as §1
Triticum aestivum [10] = assay: Increase in POD activity in roots of Triticum aestivum cv. Ning 13 (wheat) seedlings grown on soils containing compound at 5 to 10 mg/kg for 10 days by guaiacol oxidation relative to untreated control; format: ADME, organism-based; parameters: dose 5-10 mg/kg; conditions: in vivo, 240 h; method in brief: as §2
Triticum aestivum [11] = assay: Reduction in CAT activity in leaves of Triticum aestivum cv. Ning 13 (wheat) seedlings grown on soils containing compound at 2 to 20 mg/kg for 10 days by H2O2 consumption assay relative to untreated control; format: ADME, organism-based; parameters: dose 2-20 mg/kg; conditions: in vivo, 240 h
Triticum aestivum [12] = assay: Reduction in CAT isoforms activity in leaves of Triticum aestivum cv. Ning 13 (wheat) seedlings grown on soils containing compound at 2 to 20 mg/kg for 10 days by PAGE method assay relative to untreated control; format: ADME, organism-based; parameters: dose 2-20 mg/kg; conditions: in vivo, 240 h
Method in brief: (§3)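 Native PAGE, 5% stacking/10% separating gel, run at 4 °C (10 mA, then 15 mA), of tissue extracts from seedlings grown 10 days in soil at 0, 2, 3.5, 5, 10, 20 mg/kg. CAT bands: gel soaked in water 15 min, then 0.03% H2O2 25 min, washed, stained with 1% potassium ferricyanide plus 1% ferric chloride.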

Triticum aestivum [13] = assay: Toxicity in Triticum aestivum cv. Ning 13 (wheat) seedlings assessed as reduction in chlorophyll content in leaves grown on soils containing compound at 2 mg/kg for 10 days relative to untreated control; format: organism-based; parameters: dose 2 mg/kg; scale not given: the % may be the effect or the level left; conditions: in vivo, 240 h
Method in brief: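 Fresh leaf (0.1 g) from 10-day seedlings in spiked soil extracted in 80% acetone (pH 7.8, phosphate), spun 500g 10 min. Total chlorophyll calculated spectrophotometrically. Mean ± SD, n = 3.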

Triticum aestivum [14] = assay: Increase in CAT activity in roots of Triticum aestivum cv. Ning 13 (wheat) seedlings grown on soils containing compound at 2 to 5 mg/kg for 10 days by H2O2 consumption assay relative to untreated control; format: ADME, organism-based; parameters: dose 2-5 mg/kg; conditions: in vivo, 240 h
Triticum aestivum [15] = assay: Increase in APX activity in roots of Triticum aestivum cv. Ning 13 (wheat) seedlings grown on soils containing compound at 5 to 10 mg/kg for 10 days relative to untreated control; format: ADME, organism-based; parameters: dose 5-10 mg/kg; conditions: in vivo, 240 h
Triticum aestivum [16] = assay: Increase in POD activity in leaves of Triticum aestivum cv. Ning 13 (wheat) seedlings grown on soils containing compound at 5 to 10 mg/kg for 10 days by guaiacol oxidation relative to untreated control; format: ADME, organism-based; parameters: dose 5-10 mg/kg; conditions: in vivo, 240 h; method in brief: as §2
Triticum aestivum [17] = assay: Induction of lipid peroxidation in Triticum aestivum cv. Ning 13 (wheat) seedlings assessed as increase in TBARS level in leaves grown on soils containing compound for 10 days relative to untreated control; format: organism-based; conditions: in vivo, 240 h
Method in brief: (§4)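 Seedlings grown 10 days in soil at 0–20 mg/kg. Frozen tissue (0.5 g) ground in 0.1% TCA, spun; supernatant heated 30 min in boiling water with 0.5% TBA in 20% TCA. A532 minus A600 read; TBARS calculated with ε 155 mM-1 cm-1. Mean ± SD, n = 3.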

Triticum aestivum [18] = assay: Induction of changes in GST activity in roots of Triticum aestivum cv. Ning 13 (wheat) seedlings grown on soils containing compound at 2 to 20 mg/kg for 10 days by CDNB dye based assay relative to untreated control; format: organism-based; parameters: dose 2-20 mg/kg; conditions: in vivo, 240 h
Method in brief: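 Tissue extract from 10-day seedlings in soil with 0–20 mg/kg. Reaction: 100 mM potassium phosphate pH 7, 1 mM GSH, 1 mM CDNB (final; added last to start). Absorbance increase at 340 nm tracked over 15 min. Mean ± SD, n = 3.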

Triticum aestivum [19] = assay: Increase in APX activity in leaves of Triticum aestivum cv. Ning 13 (wheat) seedlings grown on soils containing compound at 5 to 10 mg/kg for 10 days relative to untreated control; format: ADME, organism-based; parameters: dose 5-10 mg/kg; conditions: in vivo, 240 h
Triticum aestivum [20] = assay: Increase in CAT isoforms activity in roots of Triticum aestivum cv. Ning 13 (wheat) seedlings grown on soils containing compound at 2 to 5 mg/kg for 10 days by PAGE method assay relative to untreated control; format: ADME, organism-based; parameters: dose 2-5 mg/kg; conditions: in vivo, 240 h; method in brief: as §3
Triticum aestivum [21] = assay: Reduction in CAT isoforms activity in roots of Triticum aestivum cv. Ning 13 (wheat) seedlings grown on soils containing compound at 10 to 20 mg/kg for 10 days by PAGE method assay relative to untreated control; format: ADME, organism-based; parameters: dose 10-20 mg/kg; conditions: in vivo, 240 h; method in brief: as §3
Triticum aestivum [22] = assay: Reduction in SOD activity in roots of Triticum aestivum cv. Ning 13 (wheat) seedlings grown on soils containing compound at 10 to 20 mg/kg for 10 days by PAGE method assay relative to untreated control; format: ADME, organism-based; parameters: dose 10-20 mg/kg; conditions: in vivo, 240 h
Triticum aestivum [23] = assay: Induction of lipid peroxidation in Triticum aestivum cv. Ning 13 (wheat) seedlings assessed as increase in TBARS level in roots grown on soils containing compound at 2 to 20 mg/kg for 10 days relative to untreated control; format: organism-based; parameters: dose 2-20 mg/kg; conditions: in vivo, 240 h; method in brief: as §4
Triticum aestivum [24] = assay: Increase in SOD activity in roots of Triticum aestivum cv. Ning 13 (wheat) seedlings grown on soils containing compound at 2 to 10 mg/kg for 10 days by NBT dye reduction assay relative to untreated control; format: ADME, organism-based; parameters: dose 2-10 mg/kg; conditions: in vivo, 240 h
Method in brief: (§5)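 Root crude extract from 10-day seedlings in soil at 0–20 mg/kg. Inhibition of NBT photoreduction in 50 mM phosphate pH 7.8 with 10 mM methionine and riboflavin, read at 560 nm. One unit inhibits NBT photoreduction to formazan by 50%. Mean ± SD, n = 3.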

Triticum aestivum [25] = assay: Induction of lipid peroxidation in Triticum aestivum cv. Ning 13 (wheat) seedlings assessed as increase in TBARS level in leaves grown on soils containing compound at 10 mg/kg for 10 days relative to untreated control; format: organism-based; parameters: dose 10 mg/kg; conditions: in vivo, 240 h
Method in brief: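 Wheat seeds surface-sterilized (5% hypochlorite, 10 min), germinated 8 h at 25 °C, sown in sieved field soil spiked with herbicide (0–20 mg/kg), watered to 60–70% water content, grown 10 days (12 h photoperiod, 25/20 °C). Fresh leaf (0.5 g) ground in 0.1% TCA, supernatant boiled 30 min with 0.5% TBA in 20% TCA; A532 minus A600, ε 155 mM-1 cm-1; n=3.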

[26] = Solubility in water at 20 degC; format: physicochemical
Triticum aestivum [27] = assay: Increase in SOD activity in roots of Triticum aestivum cv. Ning 13 (wheat) seedings grown on soils containing compound at 2 to 10 mg/kg for 10 days by PAGE method assay relative to untreated control; format: ADME, organism-based; parameters: dose 2-10 mg/kg; conditions: in vivo, 240 h
Triticum aestivum [28] = assay: Reduction in SOD activity in shoots of Triticum aestivum cv. Ning 13 (wheat) seedlings grown on soils containing compound at 10 to 20 mg/kg for 10 days by PAGE method assay relative to untreated control; format: ADME, organism-based; parameters: dose 10-20 mg/kg; conditions: in vivo, 240 h
Triticum aestivum [29] = assay: Reduction in SOD activity in roots of Triticum aestivum cv. Ning 13 (wheat) seedlings grown on soils containing compound at 10 to 20 mg/kg for 10 days by NBT dye reduction assay relative to untreated control; format: ADME, organism-based; parameters: dose 10-20 mg/kg; conditions: in vivo, 240 h; method in brief: as §5
Triticum aestivum [30] = assay: Increase in POD isoforms 1 to 5 activity in roots of Triticum aestivum cv. Ning 13 (wheat) seedlings grown on soils containing compound at 3.5 to 10 mg/kg for 10 days by PAGE method assay relative to untreated control; format: ADME, organism-based; parameters: dose 3.5-10 mg/kg; conditions: in vivo, 240 h
Triticum aestivum [31] = assay: Reduction in POD activity in roots of Triticum aestivum cv. Ning 13 (wheat) seedlings grown on soils containing compound at 20 mg/kg for 10 days by guaiacol oxidation relative to untreated control; format: ADME, organism-based; parameters: dose 20 mg/kg; conditions: in vivo, 240 h; method in brief: as §2

For CC(C)c1ccc(NC(=O)N(C)C)cc1 [ISOPROTURON], the Activity (Triticum aestivum [1]) was “Toxic”, the Activity (Triticum aestivum [2]) was 44% and the Activity (Triticum aestivum [3]) was “Toxic”. The Activity (Triticum aestivum [4]) was 32%, the Activity (Triticum aestivum [5]) was “Toxic” and the Activity (Triticum aestivum [6]) was “Toxic”. The Activity (Triticum aestivum [7]) was “Toxic”, the Activity (Triticum aestivum [8]) was “Toxic” and the Activity (Triticum aestivum [9]) was “Toxic”. The Activity (Triticum aestivum [10]) was “Toxic”, the Activity (Triticum aestivum [11]) was “Dose-dependent effect” and the Activity (Triticum aestivum [12]) was “Dose-dependent effect”. The Activity (Triticum aestivum [13]) was 11%, the Activity (Triticum aestivum [14]) was “Toxic” and the Activity (Triticum aestivum [15]) was “Toxic”. The Activity (Triticum aestivum [16]) was “Toxic”, the Activity (Triticum aestivum [17]) was “Dose-dependent effect” and the Activity (Triticum aestivum [18]) was “Toxic”. For the same compound, the Activity (Triticum aestivum [19]) was “Toxic”, the Activity (Triticum aestivum [20]) was “Toxic” and the Activity (Triticum aestivum [21]) was “Toxic”. For the same compound, the Activity (Triticum aestivum [22]) was “Toxic”, the Activity (Triticum aestivum [23]) was “Non-toxic” and the Activity (Triticum aestivum [24]) was “Dose-dependent effect”. The “fold change (FC)” value (Triticum aestivum [25]) was greater than 2, the solubility [26] was 55 µg/mL (≈ 267 µM) and the Activity (Triticum aestivum [27]) was “Toxic”. For the same compound, the Activity (Triticum aestivum [28]) was “Toxic”, the Activity (Triticum aestivum [29]) was “Toxic” and the Activity (Triticum aestivum [30]) was “Toxic”. The Activity (Triticum aestivum [31]) was “Toxic”.

From ChEMBL document CHEMBL3045798, “Toxic reactivity of wheat (Triticum aestivum) plants to herbicide isoproturon” (J Agric Food Chem, 2008)
